One may read the inhibition as the relative decrease from the control value, in per cent.

Data on seven compounds can be found in PubChem BioAssay.

Each structure is given as a SMILES string. Active and inactive are the calls of the source.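 The calls were made as follows, unless noted: active = a full or partial loss of lipid-probe fluorescence in the fish gall bladder, intestine or both, judged by eye; inactive = no fluorescence loss, or compound toxic to the fish.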

A short description of test [1]: inhibitors of TNFa-induced NFkB p65 translocation, primary screen, imaging, HUVEC, MLSMR starter and 10KST1 sets (AID 438;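 active = inhibition above 20% together with a positive visual image hit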;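 also: compound added about 3h40 before a 20 min TNFalpha stimulation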;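 as to inhibition: signal is the nuclear over cytoplasmic p65 intensity ratio per well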). The conditions noted are these: HUVEC TNFa-induced p65 nuclear translocation; cell count: measured here: nuclei count (cytotoxicity indicator), at 2.08 µM; inhibition: at 2 µM, stronger effect = higher value, 0% TNFa-plus-vehicle, 100% no-TNFa wells.
Test [2] in a line: inhibitors of E-selectin induction by TNFa, primary screen, imaging, HUVEC, immunofluorescence, MLSMR starter and 10KST1 sets (AID 487;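 active = visually confirmed hit in the image check and inhibition above 20%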;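 as to inhibition: signal is fraction of cell area covered by stained E-selectin grains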;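 as to nuclei count: 100% = median nuclei count of all wells on the same plate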). The conditions noted are these: HUVEC TNFalpha-induced E-selectin immunofluorescence imaging, at 2 µM; inhibition: stronger effect = higher value; nuclei count: measured here: cell number, toxicity.
Test [3] is described as follows: DUSP6 inhibitors restoring Erk phosphorylation by chemical complementation, primary imaging in DUSP6-transfected HeLa (AID 609;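 active = compounds giving at least 50% inhibition in the cell-based MKP-3 phosphatase rescue imaging test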;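 as to inhibition: phospho-Erk level distribution per well compared with pooled transfected vehicle control wells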). The following applies: HeLa MKP-3 transfected, phospho-Erk imaging KS statistic, at 10 µM, cells stimulated with TPA for 15 min.
For test [4], the target named is Dual specificity protein phosphatase 6 (Homo sapiens) (UniProt Q16828). The test is described as above. The following applies: HeLa MKP-3 transfected, phospho-Erk imaging KS statistic; at 10 µM; stronger effect = higher value; cells stimulated with TPA for 15 min.
Test [5] concerns the target Voltage-gated potassium channel subunit beta-2 (Rattus norvegicus) (UniProt P62483). As to the kind of experiment: KvBeta enzyme negative modulators, primary screen, biochemical, NADPH fluorescence (AID 622;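 active = fluorescence slope higher than the sample average by over 3 SD, cut at about -0.22 in these data, passing the limit was not always enough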;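 also: slope of raw intensity against log time taken from 70 to 1610 s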). The conditions noted are these: recombinant KvBeta, 4-cyanobenzaldehyde reduction, at 10 µM, stronger effect = higher value.
Test [6] shares this target. The experiment in a line: KvBeta positive modulators, primary screen, biochemical, NADPH fluorescence (AID 623;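 active = NADPH fluorescence slope more negative than the mean of all samples by about 3 SD, 99.7% confidence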;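 also: fluorescence intensity change per second fitted from 20 to 320 s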). The conditions noted are these: Recombinant KvBeta, NADPH fluorescence decrease slope, 10 min; at 10 µM; stronger effect = lower value.
Test [7] addresses Muscarinic acetylcholine receptor M4 (Homo sapiens) (UniProt P08173). The experiment in a line: compounds altering M4/GIRK thallium flux, either direction, primary screen, M4 allosteric agonist project, cell-based, HEK293 M4/GIRK, BTC-AM (AID 625;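 active = fluorescence slope after compound addition differing from the mean of all tested samples at 99.7% confidence, mostly higher but some lower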;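 also: thallium influx through GIRK channels coupled to M4 in HEK293 cells with BTC-AM dye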). The conditions noted are these: at 10 µM, actives lie on both sides. The gist of the method:
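System: HEK293 cells with M4 receptor and GIRK channels | Incubation: Cells overnight at 37 °C, BTC-AM loading 1 h, reads 2 min total | Technique: Kinetic BTC-AM fluorescence sampled at 1 Hz, 10 s pre-addition baseline | Measure: Post-addition slope, 15–24 s, of baseline-normalized fluorescence | Control set: Carbachol positive, DMSO negative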

Test [8] can be described thus: inhibitors of larval lipid processing in zebrafish, primary screen, whole organism, PED6 fluorescence, gall bladder and intestine (AID 686).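 Also: larvae 5 to 7 days old with five fish per well; signal comes from phospholipase A2 cleavage of quenched PED6 carried via bile; overnight exposure to compound and PED6 before scoring.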 The following applies: Zebrafish larvae PED6 lipid processing, fluorescence scoring; screened at 20 µM (by protocol). The gist of the method:
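Test system – live zebrafish larvae aged 5-7 days, whole organism · Buffer or medium – E3 fish medium · Reagent – quenched phospholipase substrate PED6, 100 nM final, ingested by larvae · Doses – 20 µM single dose · Incubation – overnight compound and PED6 incubation · Technique – visual fluorescence microscopy scoring of gall bladder, gut · Read-out basis – visual per-well fluorescence inhibition score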

Test [9] in a line: inhibitors of Chlamydomonas gravitaxis, primary screen, whole organism, Chlamydomonas reinhardtii, WT vs cilia-less mutant, absorbance, 96-well (AID 463189;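 active = inhibition at or above 50% relative to wild type and mutant plate controls; inactive = inhibition below 50%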;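 also: 0% = wild type cc124 cells in DMSO and 100% = ciliumless bld1 mutant cells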). The following applies: OD600 absorbance, 2 days, at 10 µM, stronger effect = higher value.
Setting [10] is: measured here: cell density z-score.
[11] abbreviates: measured here: nuclear c-Myc green intensity z-score.
[12] abbreviates: measured here: nuclear pErk red intensity z-score, stronger effect = higher value.

Dual specificity protein phosphatase 6 (Homo sapiens), sequence (Q16828 whole entry, looked up): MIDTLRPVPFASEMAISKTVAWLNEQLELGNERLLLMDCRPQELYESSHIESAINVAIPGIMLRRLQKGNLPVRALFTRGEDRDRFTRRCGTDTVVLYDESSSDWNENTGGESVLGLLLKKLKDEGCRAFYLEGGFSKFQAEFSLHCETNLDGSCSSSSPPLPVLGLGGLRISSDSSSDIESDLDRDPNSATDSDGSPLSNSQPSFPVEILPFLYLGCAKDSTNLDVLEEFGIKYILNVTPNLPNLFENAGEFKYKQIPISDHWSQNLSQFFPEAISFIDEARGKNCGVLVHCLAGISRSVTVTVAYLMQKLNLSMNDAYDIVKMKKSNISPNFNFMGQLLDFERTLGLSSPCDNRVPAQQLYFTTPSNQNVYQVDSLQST
Voltage-gated potassium channel subunit beta-2 (Rattus norvegicus), sequence (P62483 whole entry, looked up): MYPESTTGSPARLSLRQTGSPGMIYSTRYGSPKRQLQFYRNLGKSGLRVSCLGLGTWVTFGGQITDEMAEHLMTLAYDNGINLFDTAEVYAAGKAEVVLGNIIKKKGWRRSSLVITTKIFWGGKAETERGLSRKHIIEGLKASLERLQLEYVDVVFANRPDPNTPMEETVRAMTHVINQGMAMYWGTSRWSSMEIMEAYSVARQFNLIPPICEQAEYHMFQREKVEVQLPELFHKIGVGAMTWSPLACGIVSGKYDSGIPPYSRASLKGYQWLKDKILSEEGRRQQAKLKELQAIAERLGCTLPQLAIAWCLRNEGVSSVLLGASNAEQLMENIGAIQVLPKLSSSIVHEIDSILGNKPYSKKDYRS
Muscarinic acetylcholine receptor M4 (Homo sapiens), sequence (P08173 whole entry, looked up): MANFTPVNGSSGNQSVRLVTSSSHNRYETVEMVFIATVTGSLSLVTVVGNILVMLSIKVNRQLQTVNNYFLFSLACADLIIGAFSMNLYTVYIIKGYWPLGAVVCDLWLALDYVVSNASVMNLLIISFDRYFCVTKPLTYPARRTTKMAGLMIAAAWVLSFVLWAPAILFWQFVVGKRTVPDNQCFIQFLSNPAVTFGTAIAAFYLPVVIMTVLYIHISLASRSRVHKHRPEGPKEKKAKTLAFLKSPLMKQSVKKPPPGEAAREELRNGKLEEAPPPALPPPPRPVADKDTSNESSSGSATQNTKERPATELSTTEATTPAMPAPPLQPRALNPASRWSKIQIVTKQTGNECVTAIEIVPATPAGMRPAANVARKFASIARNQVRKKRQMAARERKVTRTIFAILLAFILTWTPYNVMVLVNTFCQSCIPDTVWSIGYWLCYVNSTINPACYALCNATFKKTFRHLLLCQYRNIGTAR

On to `Cn1cccc1/C=N/n1cnnc1`, for which the cell count in test [1] is 561. In addition, the inhibition in test [1] was 0.9% (inactive); in test [2], -164% (inactive); in [4] it was -4.59% (inactive); in test [9], -1.85% (inactive). Further, the nuclei count in test [2] turned out to be 130%. Further, the figures for the z-score in test [3] (setting [10]), in test [3] (setting [11]) and in [3] (setting [12]) were 0.378, -0.4 and -0.934, respectively. The results for the fluorescence slope in test [5] and in test [7] were -0.452 (inactive) and 0.0051 (inactive), respectively. The NADPH fluorescence slope in test [6] is -0.000125 (inactive). For the same compound, the compound was classed as inactive in test [8].
As for `CCCC(CCC(=O)Nc1ccc(C(=O)OCC)cc1)C(=O)O` (stereo unspecified), the cell count in test [1] worked out at 368. Besides, the inhibition was -0.1% (inactive) in test [1], -147% (inactive) in test [2], 20.2% (inactive) in test [4] and -0.026% (inactive) in test [9]. Moreover, in test [2], the nuclei count was 152%. In addition, the z-score in [3] (setting [10]) was -0.648; in [3] (setting [11]), 0.519; in test [3] (setting [12]) it was -0.661. For the same compound, the fluorescence slope was -0.484 (inactive) in test [5] and 0.0051 (inactive) in [7]. The NADPH fluorescence slope in [6] is -4.5e-05 (inactive). The outcome in test [8] was inactive.
As to `N#C/C(C(=O)NCc1ccco1)=C1/SC(Cc2ccc(Cl)cc2)C(=O)N1c1ccccc1` (stereo unspecified), in [1], the cell count is 633. Further, the inhibition in test [1] is -0.2% (inactive); in [2], -35.3% (inactive); in test [4], -9.53% (inactive); in test [9] it was 2.21% (inactive). In [2], this compound showed a nuclei count of 104%. Further, the z-score was 0.196 in test [3] (setting [10]), -0.248 in test [3] (setting [11]) and -0.52 in [3] (setting [12]). Moreover, the fluorescence slope was -0.428 (inactive) in [5] and 0.00683 (inactive) in test [7]. The NADPH fluorescence slope in test [6] is -5.4e-05 (inactive). In addition, the result in test [8] was inactive.
As to `Nc1c2c(nc3ccccc13)N(c1ccccc1)CC2`, the cell count in [1] was 585. Besides, the inhibition is 0.4% (inactive) in [1], 60.7% (active) in test [2], -2.09% (inactive) in test [4] and 15.7% (inactive) in [9]. In addition, the nuclei count in test [2] worked out at 92.9%. The figures for the z-score in test [3] (setting [10]), in test [3] (setting [11]) and in test [3] (setting [12]) were 0.356, -0.531 and -0.713, respectively. The fluorescence slope in test [5] was -0.0969 (active); in test [7], 0.00425 (inactive). In addition, in test [6], the NADPH fluorescence slope was -1.3e-05 (inactive). In [8], the outcome is “inactive; toxic”.
As for `CCOC(=O)CSc1nc(N)c(C(=O)Nc2ccc(N(C)C)cc2)s1`, in test [1], the cell count came to 703. The inhibition in test [1] is -7% (inactive); in test [2], -123% (inactive); in test [4], 1.98% (inactive); in [9], -7.12% (inactive). Further, in test [2], the nuclei count was 188%. Also, the figures for the z-score in test [3] (setting [10]), in [3] (setting [11]) and in [3] (setting [12]) were -1.17, 1.84 and -1.52, respectively. For the same compound, the figures for the fluorescence slope in test [5] and in test [7] were -0.46 (inactive) and 0.00383 (inactive), respectively. The NADPH fluorescence slope in test [6] was -6.8e-05 (inactive). In addition, the outcome in test [8] is “active; weak signal in gallbladder and intestine”.
Turning to `Cc1c(Cl)cccc1N1C(=O)C2ON(c3ccccc3)C(c3cccnc3)C2C1=O` (stereo unspecified), the cell count in [1] was 542. Further, the inhibition in test [1] is -6.8% (inactive); in test [2], 9.6% (inactive); in test [4], 6.04% (inactive); in [9], 20% (inactive). Also, the nuclei count in test [2] stood at 83.2%. Further, the z-score in test [3] (setting [10]) was 0.393; in [3] (setting [11]) it was 0.964; in [3] (setting [12]), -1.74. Further, the results for the fluorescence slope in test [5] and in [7] were -0.497 (inactive) and 0.00557 (inactive), respectively. Also, the NADPH fluorescence slope in [6] is -1.3e-05 (inactive). For the same compound, the compound was classed as inactive in test [8].
Turning to `Cc1ccc(-c2n[nH]c(=O)c3ccccc23)cc1S(=O)(=O)NCCN1CCOCC1`, the cell count in test [1] came to 449. Besides, the inhibition was -1.8% (inactive) in test [1], -80.2% (inactive) in test [2], -3.95% (inactive) in test [4] and 19.7% (inactive) in test [9]. The same compound gave a nuclei count in test [2] of 160%. For the same compound, the values for the z-score in [3] (setting [10]), in [3] (setting [11]) and in test [3] (setting [12]) were -0.696, 0.423 and 0.442, respectively. Moreover, the fluorescence slope was -0.41 (inactive) in [5] and 0.00462 (inactive) in test [7]. Further, in test [6], the NADPH fluorescence slope is -4.4e-05 (inactive). For the same compound, the compound was called inactive in test [8].
